Assay outcomes as filed in PubChem BioAssay.
Only some compounds are listed: those with a hit (about 2.9% of all), similar ones and a draw of the others.
CHO-K1 Ca antag – counter-screen for M1 antagonists: effect in parental CHO-K1 cells; ATP-induced calcium, Fluo-8 fluorescence; inhibition, % at 3 µM; actives 0.6% (n = 360,000);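 active = inhibition above a per-plate cutoff, the plate's mean sample inhibition plus 3 SD, cut at about 24% in these data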
M1 PAM parental – nonselective calcium activators in parental CHO-K1 cells, primary screen, counter-screen for M1 PAM project, cell-based, Fluo-8 calcium fluorescence, full deck, 1536-well; actives 0.02% (n = 360,000); activation, % at 3 µM; ATP EC20; 0% at ATP EC20, 100% at ATP max;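 active = activation above the run cutoff, the mean activation of all test compounds plus 3 SD, cut at about 40% in these data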;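 note: peak over basal fluorescence ratio in a 140 s read after ATP addition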
CHO parental Ca – ATP-evoked calcium signal inhibitors, parental CHO, primary screen, counter-screen for OX1R antagonist project, cell-based, fluorescence, Fluo-8 calcium dye; actives 0.63% (n = 330,000); parental CHO-K1, ATP-induced calcium, Fluo-8 fluorescence; AID 463079, 2010; inhibition, % at 5.6 µM;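 active = inhibition above that plate's mean sample inhibition plus 3 SD, cut at about 26% in these data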
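Material: parental CHO cells / Compound: single nominal dose of 5.6 µM per compound / Signal: Fluo-8 fluorescence / Replicates: singlicate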
OX1R antag-1 – OX1R (HCRTR1) antagonists, primary screen, fluorescence, CHO/OX1R cells, Fluo-8 calcium, orexin A. actives 0.43% (n = 330,000). Fluo-8 calcium fluorescence. inhibition, % at 5 µM. Orexin/Hypocretin receptor type 1 (Homo sapiens), O43613. AID 434989, 2010;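 active = inhibition above its plate's threshold, mean inhibition of all tested compounds on the plate plus 3 SD, cut at about 37% in these data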
Target sequence (O43613 whole entry, looked up): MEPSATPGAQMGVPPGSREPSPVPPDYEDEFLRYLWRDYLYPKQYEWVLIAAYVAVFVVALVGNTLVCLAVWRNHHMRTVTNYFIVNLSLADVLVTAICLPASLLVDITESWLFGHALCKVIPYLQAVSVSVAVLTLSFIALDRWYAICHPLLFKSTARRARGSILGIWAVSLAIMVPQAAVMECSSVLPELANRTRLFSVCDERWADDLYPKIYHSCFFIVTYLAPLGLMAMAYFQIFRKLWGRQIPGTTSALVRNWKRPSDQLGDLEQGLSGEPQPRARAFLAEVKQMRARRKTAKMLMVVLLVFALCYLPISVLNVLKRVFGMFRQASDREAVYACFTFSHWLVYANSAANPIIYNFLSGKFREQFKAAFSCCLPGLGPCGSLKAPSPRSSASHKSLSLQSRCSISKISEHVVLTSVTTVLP
M1 ag parental – counter-screen for M1 agonists: effect in parental CHO-K1 cells; Fluo-8 calcium fluorescence; scaled to maximal ATP response, vehicle zero; activation, % at 3 µM; actives 0.48% (n = 360,000); in the data active = activation above about 15%;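 note: untransfected CHO-K1 host cells lacking M1 receptor as counterscreen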
OX1R antag-2 – antagonists of human orexin 1 receptor (OX1R); actives 1.8% (n = 330,000); OX1R-expressing cells, FRET antagonist read-out; AID 485270, 2010; inhibition, % at 6.6 µM; Orexin/Hypocretin receptor type 1 (Homo sapiens), O43613; in the data active = inhibition mostly above about 38%, no sharp cut-off; inactive = mostly below about 40%
A number is an active result; – = inactive; · = no result given.

SMILES	CHO-K1 Ca antag	M1 PAM parental	CHO parental Ca	OX1R antag-1	M1 ag parental	OX1R antag-2
COC(=O)c1ccc(COC(=O)c2[nH]c(C)c(C(C)=O)c2C)o1	–	–	38.1	–	–	–
O=C(COC(=O)C1=COCCO1)Nc1cc(C(F)(F)F)ccc1Cl	–	–	–	–	–	–
COc1ccc(C(=O)O)cc1S(=O)(=O)Nc1ccc2cn[nH]c2c1	–	–	–	–	–	–
Cc1ccccc1C(=O)c1cccn1CC(=O)NC1CCCC(C)C1C (stereo not drawn)	–	–	–	–	–	39.5
CNc1ccccc1C(C)(C)c1cc(-c2cc(C)cc(C)c2)no1	–	–	–	–	–	–
O=C(NC1CC1)c1sc2cc([N+](=O)[O-])ccc2c1Cl	–	–	–	–	–	69
COc1cccc(C(=O)OC2CCN(C)CC2)c1	29.1	–	–	–	–	–
CCOC(=O)c1cnc(-n2nc(C)cc2C)nc1N1CC(C)OC(C)C1 (stereo not drawn)	24	–	–	–	–	–
CCCC(=O)N1CCC1(C)C(=O)Nc1cccc(OC(C)C)c1 (stereo not drawn)	–	–	·	·	–	·
CCOc1cc(/C=N/NC(=O)CCn2nnc3ccccc32)ccc1O	–	–	–	–	–	46
CC(Sc1nc2ccccc2c(=O)n1CC1CCCO1)C(=O)N(C)c1ccccc1 (stereo not drawn)	–	–	–	–	–	32
O=C(COC(=O)c1cnccn1)c1ccc([N+](=O)[O-])cc1	–	–	–	–	–	44
CC(=O)c1sc(NC(=O)c2cc(-c3ccccc3)nn2-c2ccccc2)nc1C	–	–	–	–	–	66
CC(=O)OCC(=O)Nc1ccc([N+](=O)[O-])cc1Cl	–	–	–	–	–	–
COc1cccc2c1C1COC3C4CC(C(=O)O)C(C(C2)N13)N4C (stereo not drawn)	–	–	·	·	–	·
Clc1ccc2c(N/N=C/c3cccnc3)ccnc2c1	–	–	–	–	–	–
N#CCCN(Cc1ccccc1)C(=O)CCC(=O)c1ccc(F)cc1	–	–	·	·	–	·
COc1cc(/C=C2\Oc3cc(O)ccc3C2=O)ccc1O	–	–	–	–	–	60
Cc1cc(C(=O)COc2ccccc2C(N)=O)c(C)n1C	–	–	–	–	–	–
CC(C)C(=O)Nc1ccc(-c2csc(-c3ccccc3)n2)cc1	–	–	41	–	–	–
CC(=O)N1c2ccc(S(=O)(=O)N3CCC(C(=O)N4CCN(c5cc(Cl)ccc5C)CC4)CC3)cc2CC1C (stereo not drawn)	26	–	43	–	–	–
Cc1cccn2c(=O)c3cc(C(=O)NCC4CCCO4)c(=N)n(CCc4ccccc4)c3nc12 (stereo not drawn)	–	–	–	–	–	51
CSC1=C(C#N)C(c2ccccc2Cl)C(C(=O)c2cccs2)C(O)(C(F)(F)F)N1 (stereo not drawn)	–	–	–	–	–	62
Cc1nc2ccc([N+](=O)[O-])cc2[nH]1	–	–	–	–	–	–
CCOC(=O)N(C)c1c(CC)nc2c(OCc3ccc(Cl)cc3)cccn12	–	–	·	·	–	·
SMILES	CHO-K1 Ca antag	M1 PAM parental	CHO parental Ca	OX1R antag-1	M1 ag parental	OX1R antag-2
O=C(Oc1ccc(C(=S)N2CCOCC2)cc1)c1ccccc1[N+](=O)[O-]	–	–	–	–	–	56
Cc1ccc(S(=O)(=O)N2CCOCC2)cc1NC(=O)COC(=O)CCOc1ccc(C(C)(C)C)cc1	–	–	–	–	16	–
CCOc1ccc(-c2nc(C#N)c(NCC3CCCO3)o2)cc1 (stereo not drawn)	–	–	–	–	–	–
CCC1(c2ccc(F)cc2)NC(=O)N(CC(=O)Nc2ccccc2Cl)C1=O (stereo not drawn)	–	–	–	–	15	–
Cc1nnc(OCc2nc3ccccc3n2C)c2ccccc12	25	–	–	–	–	–
CCN1/C(=C/c2ccc3ccccc3[n+]2CC)C=Cc2ccccc21	32	–	71	–	–	100
CN(C)c1ccc(-c2ccc3oc(-c4ccsc4)cc(=O)c3c2)cn1	–	–	–	–	–	57
CCCCn1c(N)c(Sc2ccccc2[N+](=O)[O-])c(=O)[nH]c1=O	–	–	–	–	–	55
COc1ccc(OC)c(NC(=O)c2cc(S(=O)(=O)N(C)C)ccc2N2CCCC2)c1	–	–	–	–	–	–
OCCc1ccc(O)cc1	–	–	–	–	–	–
COc1ccc(C(=O)Nc2ccc(Cl)c(S(=O)(=O)N3CCOCC3)c2)cc1	–	–	–	43	17	–
COc1ccc([C@H]2CC(=O)C[C@@H](CCn3cc(-c4nccn4C)nn3)O2)cc1	–	–	·	·	–	·
O=C(Cn1cnc2c(NCc3ccccc3)ncnc21)NCCCc1ccccc1	–	–	–	–	–	–
CCc1sc(C(=O)Nc2ccc(NC(C)=O)cc2)cc1C	–	–	–	–	–	–
CN(CC(=O)NCc1cccs1)S(=O)(=O)c1cccc2nsnc12	–	–	–	–	–	50.8
c1ccc(-c2ncc(-c3ccn[nH]3)s2)cc1	29	–	–	–	–	–
O=C(N/N=C/c1ccco1)c1ccc2nc[nH]c2c1	–	–	–	–	–	–
CCOC(=O)c1ccc2[nH]c3c(c2c1)CCCC3O (stereo not drawn)	–	–	–	–	–	–
Cc1cc(C)n(CCOc2ccc(Br)cc2)n1	–	–	–	–	–	–
COc1ccccc1NC(=O)c1[nH]c(C)c(C(C)=O)c1C	–	–	–	–	–	–
Nc1ccccc1-c1nc2ccccc2s1	–	–	–	–	–	–
Cc1ccc(S(=O)(=O)N2[C@@H](c3ccccc3)C(C(=O)O)=CC[C@H]2c2ccc(Cl)c(Cl)c2)cc1	–	–	–	–	–	55
COc1cccc(NC(=O)CN(C)C(=O)CN2C(=O)c3ccc([N+](=O)[O-])cc3C2=O)c1	–	–	–	–	–	47.9
CC(C)(C)N1[C@@H](CC(=O)O)c2cc(C(F)(F)F)ccc2S1(=O)=O	–	–	–	–	–	–
O=C1CCCCN1CC(=O)N1CCCC(Nc2ccc(F)cc2)C1 (stereo not drawn)	–	–	–	–	–	–
COc1cccc(C(NC(C)=O)c2nc(-c3ccc(C)c(C)c3)cs2)c1 (stereo not drawn)	26	–	·	·	–	·
O=C(NC1CCCCC1)C(=O)c1c[nH]c2ccccc12	–	–	–	–	–	–
Cc1nnc(SCC(=O)N(CC(C)C)c2c(N)n(Cc3ccccc3)c(=O)[nH]c2=O)n1N	–	–	–	–	–	–
